# From ChEMBL document CHEMBL1121584, “Soft drugs. 3. A new class of anticholinergic agents” (J Med Chem, 1980)
# Columns and labels:
# Cavia porcellus [1] = species: Cavia porcellus; experiment: Anticholinergic activity was measured by the guinea pig ileum test.; format: functional; conditions: for Kb: Cavia porcellus, Ileum, read-out: pA2 (converted)
# Outline: (§1)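 Guinea pig whole ileum strips in McEwan's solution, gassed with O2/CO2 95:5, 37 °C organ bath, 1 g tension. Cumulative acetylcholine concentration-response curves were run to constancy, then repeated after 15–20 min equilibration with increasing antagonist concentrations. Mean curves gave dose ratios, from which competitive antagonism and pA2 were derived.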
# Cavia porcellus [2] = species: Cavia porcellus; experiment: Antihistamine activity was measured by the guinea pig ileum test.; format: functional; conditions: for Kb: Cavia porcellus, Ileum, read-out: pA2 (converted)
# Outline: (§2)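 Guinea pig ileum strips, McEwan's solution, Carbogen, 37 °C, 1 g tension. Cumulative histamine concentration-response curves were recorded before and after 15–20 min equilibration with rising antagonist concentrations. pA2 came from dose ratios of mean curves.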
# [3] = The hydrolytic kinetics expressed as Kobs was measured at 7.4 pH at 37 degree C; format: ADME; conditions: pH 7.4
# Outline: (§3)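 Chemical hydrolysis in 0.5 M potassium phosphate, pH 7.4, 37 °C. Rate was followed by appearance of the acid product or loss of the quaternary salt. Where salt contained amine hydrochloride, initial concentration was taken from final acid after complete hydrolysis. Half-life was estimated from both where resolved.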
# Cavia porcellus [4] = species: Cavia porcellus; experiment: Antihistamine activity was measured by the guinea pig ileum test; c = NA means no activity found at the doses used.; format: functional; outline: as §2
# [5] = Half life period was measured at 7.4 pH from d[acid]/dt.; format: ADME; conditions: pH 7.4; outline: as §3
# Cavia porcellus [6] = species: Cavia porcellus; experiment: Anticholinergic activity was measured by the guinea pig ileum test; c = NA means no activity found at the doses used.; format: functional; outline: as §1
# [7] = Cholinergic potency was expressed in terms of relative activity vs acetylcholine; c = NA means no activity found at the doses used.; format: functional
# [8] = Half life period was measured at 37 degree C in dog plasma from d[quant]/dt.; format: ADME, Canis lupus familiaris
# Outline: (§4)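 Fresh dog blood was centrifuged and the upper layer filtered through 0.8 and 0.2 µm membranes. 2 mL plasma samples with gentisic acid internal standard were incubated. 5 µL aliquots taken at intervals were assayed against acid standard curves in methanol. Rates came from acid appearance or quaternary salt loss.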
# Canis familiaris = species: Canis familiaris; experiment: The hydrolytic kinetics expressed as Kobs was measured in dog plasma at 37 degree C; format: ADME, Canis lupus familiaris; outline: as §4
# [9] = Half life period was measured at 7.4 pH from d[quant]/dt.; format: ADME; conditions: pH 7.4; outline: as §3
# Cavia porcellus [10] = species: Cavia porcellus; experiment: Anticholinergic activity was measured by the guinea pig ileum test; NA means no activity found at the doses used; format: functional; outline: as §1
# [11] = Cholinergic potency was expressed in terms of relative activity vs acetylcholine; NA means no activity found at the doses used.; format: functional
# [12] = Cholinergic potency was expressed in terms of relative activity vs acetylcholine.; format: functional
structure (smiles),measurement,setting,value
CC1CCC[N+]1(C)COC(=O)C(c1ccccc1)C1CCCC1 (stereo not given),Kb,Cavia porcellus [1],0.501 nM
same,Kb,Cavia porcellus [2],12.6 nM
C[N+]1(COC(=O)C2(c3ccccc3)CCCC2)CCCC1.[Cl-],K obs,[3],0.000181 min⁻¹
same,Kb,Cavia porcellus [1],50.1 nM
same,pA2,Cavia porcellus [4],No activity
same,half-life,[5],3840 min
C[N+]1(COC(=O)C2(c3ccccc3)CC2)CCCC1.[Cl-],K obs,[3],0.00068 min⁻¹
same,Kb,Cavia porcellus [1],1580 nM
same,pA2,Cavia porcellus [4],No activity
same,half-life,[5],1020 min
CCC(C)C(=O)OC[N+]1(C)CCCC1 (stereo not given),pA2,Cavia porcellus [6],No activity
same,Kb,Cavia porcellus [2],2510 nM
Cn1cc[n+](COC(=O)C23CC4CC(CC(C4)C2)C3)c1,Kb,Cavia porcellus [1],2000 nM
same,Kb,Cavia porcellus [2],5010 nM
same,Activity,[7],No activity
CC[N+](CC)(CC)COC(C)=O,pA2,Cavia porcellus [6],No activity
CC[N+](CC)(CC)COC(=O)C1(c2ccccc2)CCCC1,Kb,Cavia porcellus [1],79.4 nM
same,pA2,Cavia porcellus [4],No activity
C[N+]1(COC(=O)C23CC4CC(CC(C4)C2)C3)CCCC1,Kb,Cavia porcellus [1],126 nM
C[N+]1(COC(=O)Cc2ccccc2)CCOCC1.[Cl-],half-life,[8],240 min
same,K obs,Canis familiaris,1.73 min⁻¹
same,half-life,[5],480 min
CCC(C(=O)OC[n+]1ccn(C)c1)c1ccccc1.[Cl-] (stereo not given),half-life,[9],360 min
same,Kb,Cavia porcellus [1],1260 nM
same,Kb,Cavia porcellus [2],1260 nM
same,half-life,[5],342 min
C[N+]1(C2OC(=O)c3ccccc32)CCCC1 (stereo not given),pA2,Cavia porcellus [10],No activity
same,Activity,[11],No activity
CC1CCC[N+]1(C)COC(=O)C1(c2ccccc2)CC1.[Cl-] (stereo not given),K obs,[3],0.00055 min⁻¹
same,Kb,Cavia porcellus [1],251 nM
same,Kb,Cavia porcellus [2],575 nM
same,half-life,[5],1260 min
CC[N+](CC)(CC)COC(=O)C(c1ccccc1)C1CCCC1 (stereo not given) [listing 1 of 2 here],pA2,Cavia porcellus [4],No activity
same,Activity,[7],No activity
CC[N+](CC)(CC)COC(=O)C(c1ccccc1)C1CCCC1 (stereo not given) [listing 2 of 2 here],Kb,Cavia porcellus [1],3.16 nM
same,Kb,Cavia porcellus [2],50.1 nM
CCC(C)C(=O)OC[N+]1(C)CCCC1C (stereo not given),Kb,Cavia porcellus [1],12600 nM
same,Activity,[7],No activity
Cn1cc[n+](COC(=O)C(c2ccccc2)C2CCCC2)c1 (stereo not given),Kb,Cavia porcellus [1],15.8 nM
same,Kb,Cavia porcellus [2],501 nM
CC(C(=O)OC[N+]1(C)CCCC1)(c1ccccc1)c1ccccc1.[Cl-],K obs,[3],0.000193 min⁻¹
same,Kb,Cavia porcellus [1],3.98 nM
same,pA2,Cavia porcellus [4],No activity
same,half-life,[5],3600 min
CCC(C)C(=O)OC[N+]12CCC(CC1)C(OC(C)=O)C2 (stereo not given),pA2,Cavia porcellus [6],No activity
same,Activity,[12],1
CCC(C)C(=O)OC[N+]12CCC(CC1)CC2 (stereo not given),pA2,Cavia porcellus [6],No activity
same,Activity,[12],1
CC[N+](CC)(COC(=O)C(C)(C)C)CC(=O)Nc1c(C)cccc1C,pA2,Cavia porcellus [6],No activity
same,Activity,[12],1
CC[N+](CC)(CC)COC(=O)C1(c2ccccc2)CC1.[Cl-],K obs,[3],0.00055 min⁻¹
same,pA2,Cavia porcellus [6],No activity
same,half-life,[5],1260 min
CC(=O)OC1C[N+]2(COC(=O)C(c3ccccc3)C3CCCC3)CCC1CC2.[Cl-] (stereo not given),pA2,Cavia porcellus [1],8.6
same,pA2,Cavia porcellus [2],5.7
